The source of these data is ChEMBL document CHEMBL3259596, “Lactam and oxazolidinone derived potent 5-hydroxytryptamine 6 receptor antagonists” (Bioorg Med Chem Lett, 2014).

The Ki is a measure of affinity in units of concentration, obtained from inhibition or displacement. The term IC50 denotes the concentration needed to halve the response being measured.

T2 sequence (P50406 whole entry): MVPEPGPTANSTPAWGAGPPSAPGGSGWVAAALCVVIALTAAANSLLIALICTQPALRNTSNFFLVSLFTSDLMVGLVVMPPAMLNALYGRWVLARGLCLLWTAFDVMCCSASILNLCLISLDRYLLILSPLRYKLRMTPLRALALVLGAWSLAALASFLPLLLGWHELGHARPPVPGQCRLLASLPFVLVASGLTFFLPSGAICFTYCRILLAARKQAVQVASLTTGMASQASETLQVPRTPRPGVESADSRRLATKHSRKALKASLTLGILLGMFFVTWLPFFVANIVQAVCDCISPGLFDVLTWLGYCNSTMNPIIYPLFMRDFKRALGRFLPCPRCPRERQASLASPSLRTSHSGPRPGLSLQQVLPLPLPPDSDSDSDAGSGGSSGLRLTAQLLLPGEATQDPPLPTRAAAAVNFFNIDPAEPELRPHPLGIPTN

The target in the first series is T1, 5-hydroxytryptamine receptor 2C (Homo sapiens, UniProt P28335).
T1 sequence (P28335 whole entry): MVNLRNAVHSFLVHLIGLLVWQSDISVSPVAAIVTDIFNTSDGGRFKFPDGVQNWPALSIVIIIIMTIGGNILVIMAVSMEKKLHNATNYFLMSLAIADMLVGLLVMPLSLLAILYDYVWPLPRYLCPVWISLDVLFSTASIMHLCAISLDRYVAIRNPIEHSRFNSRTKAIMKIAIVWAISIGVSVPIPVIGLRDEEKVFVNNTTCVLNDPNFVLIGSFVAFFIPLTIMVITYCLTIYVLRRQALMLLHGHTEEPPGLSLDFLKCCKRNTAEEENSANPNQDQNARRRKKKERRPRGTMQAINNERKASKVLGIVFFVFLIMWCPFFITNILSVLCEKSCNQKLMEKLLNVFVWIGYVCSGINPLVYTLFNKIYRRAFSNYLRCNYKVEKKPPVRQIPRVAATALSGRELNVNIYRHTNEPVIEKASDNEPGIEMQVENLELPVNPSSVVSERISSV
The series can be described thus: Binding affinity to 5-HT2C receptor (unknown origin).
Settings: not given; call rule not given here
On to `O=C1CC(c2ccccc2)CN1c1cnc2c(N3CCNCC3)cccc2c1` (single isomer, unassigned; enantiomer 1), for which the Ki is > 30000 nM.

A further series addresses T2, 5-hydroxytryptamine receptor 6 (Homo sapiens, UniProt P50406). The series can be described thus: Antagonist activity at human 5-HT6 receptor assessed as inhibition of 5-HT-induced cAMP level treated for 10 mins prior to 5-HT challenge for 30 mins by homogeneous time-resolved fluorescent assay. It is filed as functional.
Settings: not given
In the case of `O=C1CC(c2ccccc2)CN1c1cnc2c(N3CCNCC3)cccc2c1` (racemic), the IC50 worked out at 15 nM.
Same read-out and setting: as for `O=C1CC(c2ccccc2)CN1c1cnc2c(N3CCNCC3)cccc2c1` (single isomer, unassigned; enantiomer 1), the figure is 8 nM.

For another series, the system named is Brain. The series can be described thus: Drug uptake in rat brain at 5 mg/kg, po after 6 hrs. The following applies: in vivo. It is filed as ADME, organism-based. Set-up: dose 5 mg/kg, route oral. The essentials: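 Rats dosed orally at 5 mg/kg. Compound measured in brain 6 h after dosing.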
Regarding `O=C1CC(c2ccccc2)CN1c1cnc2c(N3CCNCC3)cccc2c1` (single isomer, unassigned; enantiomer 1), the Drug uptake result is “Active”.

A further series deals with T2, 5-hydroxytryptamine receptor 6. The series can be described thus: Displacement of [3H]LSD from human recombinant 5-HT6 receptor expressed in CHO-K1 cell membrane after 3 hrs by liquid scintillation counting analysis.
Settings: not given
It is filed as cell membranes. The essentials:
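Membranes from CHO-K1 cells stably expressing human 5-HT6, 1.75 µg protein, preincubated with scintillation beads 30 min at 4 °C. Buffer was 50 mM Tris-HCl pH 7.4, 4 mM CaCl2, saponin, 0.1% ascorbic acid. Incubated 3 h at room temperature with 4 nM [3H]LSD (Kd 2.3 nM) over half-log dilutions. Nonspecific binding defined with 10 µM serotonin. IC50 from variable-slope fit, Ki by Cheng-Prusoff, mean of three experiments.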
With `O=C1CC(c2ccccc2)CN1c1ccc2c(c1)CNCC2` (racemic), the Ki worked out at 140 nM.
On to `O=C1CC(c2ccccc2)CN1c1ccc2c(N3CCNCC3)ccnc2c1` (racemic), for which the Ki was 55 nM.
Take `O=C1CC(c2ccccc2)CN1c1cnc2c(N3CCNCC3)cccc2c1` (racemic): the Ki came out at 2.6 nM.
As to `O=C1CC(c2ccccc2)CN1c1cccc(C2CCNCC2)c1` (racemic), the Ki was determined as 70 nM.
Regarding `O=C1OC(c2ccccc2Cl)CN1c1ccc2c(c1)CCNCC2` (racemic), the Ki amounted to 47 nM.
Same read-out and setting: then `O=C1OC(c2ccccc2Cl)CN1c1ccc2c(c1)CCNC2` (racemic), with 330 nM; and `O=C1CCCN1c1cnc2c(N3CCNCC3)cccc2c1`, with 4900 nM.
On the same count and under the same terms, then `O=C1CC(c2ccccc2)CN1c1cccc(N2CCNCC2)n1` (racemic), with 48 nM.
Still for that read-out and setting: as for `COc1ccccc1C1CN(c2ccc3c(c2)CCNCC3)C(=O)O1` (racemic), the figure is 87 nM.
`O=C1CSC2(C(=O)Nc3ccccc32)N1c1ccccc1` (racemic): the Ki was determined as 5700 nM.
As to `O=C1OC(c2ccccc2Cl)CN1c1ccc2c(c1)CNCC2` (racemic), the Ki was 150 nM.
Take `O=C1CC(c2ccccc2)CN1c1cccc(N2CCNCC2)c1` (racemic): the Ki came out at 84 nM.
The same measure, in the same setting: then `O=C1OC(c2ccccc2Cl)CN1c1ccc(N2CCNCC2)cc1` (racemic), with 1900 nM.
For `O=C1CC(c2ccccc2)CN1c1ccc2c(c1)CCCNC2` (racemic), the Ki was found to be 1200 nM.
On to `O=C1CC(c2ccccc2Cl)CN1c1ccc2c(c1)CCNCC2` (racemic), for which the Ki came to 100 nM.
Still for that read-out and setting: then `O=C1OC(c2ccccc2F)CN1c1ccc2c(c1)CCNCC2` (racemic), with 15 nM.
The same measure, in the same setting: as for `CN1CCN(c2ncc(N3CC(c4ccccc4)CC3=O)s2)CC1` (racemic), the figure is > 30000 nM; as for `O=C1CC(c2ccccc2)CN1c1cncc(N2CCNCC2)c1` (racemic), 4100 nM.
Same read-out and setting: as for `O=C1OC(c2ccccc2Cl)CN1c1cccc(N2CCNCC2)c1` (racemic), the figure is 140 nM; as for `COc1cc(OC)cc(N2C(=O)CSC23C(=O)Nc2ccccc23)c1` (racemic), 88 nM.
`O=C1CC(c2ccccc2)CN1c1cnc2c(N3CCCNCC3)cccc2c1` (racemic): the Ki amounted to 10 nM.
The same measure, in the same setting: as for `O=C1OC(c2ccccc2Cl)CN1c1cccc(OC2CCNCC2)c1` (racemic), the figure is 240 nM; as for `O=C1OC(c2cccc(Cl)c2)CN1c1ccc2c(c1)CCNCC2` (racemic), 10 nM.
On the same count and under the same terms, as for `O=C1OC(c2ccccc2)CN1c1ccc2c(c1)CCNCC2` (racemic), the figure is 16 nM.
`O=C1CC(c2ccccc2)CN1c1ccc2c(c1)CCNCC2` (racemic): the Ki came to 54 nM.
As to `Clc1ccccc1C1CCN(c2ccc3c(c2)CCNCC3)C1` (racemic), the Ki was 650 nM.

A further series deals with 5-hydroxytryptamine receptor 2A (Homo sapiens, UniProt P28223). As to the kind of experiment: Binding affinity to 5-HT2A receptor (unknown origin).
5-hydroxytryptamine receptor 2A, sequence (P28223 whole entry): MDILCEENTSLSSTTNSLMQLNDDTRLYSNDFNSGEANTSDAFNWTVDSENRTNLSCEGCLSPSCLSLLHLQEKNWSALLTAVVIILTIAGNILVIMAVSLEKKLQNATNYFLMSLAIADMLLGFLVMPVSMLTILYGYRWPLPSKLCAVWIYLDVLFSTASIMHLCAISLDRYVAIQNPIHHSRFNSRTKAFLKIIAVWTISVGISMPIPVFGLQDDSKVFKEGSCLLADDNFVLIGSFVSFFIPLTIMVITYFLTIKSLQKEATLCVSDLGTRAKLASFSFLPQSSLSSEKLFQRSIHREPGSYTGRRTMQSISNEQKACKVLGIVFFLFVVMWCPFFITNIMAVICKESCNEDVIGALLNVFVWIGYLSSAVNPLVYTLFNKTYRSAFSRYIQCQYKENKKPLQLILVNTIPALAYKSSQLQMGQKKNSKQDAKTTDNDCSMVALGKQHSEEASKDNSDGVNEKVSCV
Settings: not given
For the compound `O=C1CC(c2ccccc2)CN1c1cnc2c(N3CCNCC3)cccc2c1` (single isomer, unassigned; enantiomer 1), the affinity corresponds to a Ki of 3100 nM.

For a further series, the target named is 5-hydroxytryptamine receptor 2B (Homo sapiens, UniProt P41595). The series can be described thus: Binding affinity to 5-HT2B receptor (unknown origin).
5-hydroxytryptamine receptor 2B, sequence (P41595 whole entry): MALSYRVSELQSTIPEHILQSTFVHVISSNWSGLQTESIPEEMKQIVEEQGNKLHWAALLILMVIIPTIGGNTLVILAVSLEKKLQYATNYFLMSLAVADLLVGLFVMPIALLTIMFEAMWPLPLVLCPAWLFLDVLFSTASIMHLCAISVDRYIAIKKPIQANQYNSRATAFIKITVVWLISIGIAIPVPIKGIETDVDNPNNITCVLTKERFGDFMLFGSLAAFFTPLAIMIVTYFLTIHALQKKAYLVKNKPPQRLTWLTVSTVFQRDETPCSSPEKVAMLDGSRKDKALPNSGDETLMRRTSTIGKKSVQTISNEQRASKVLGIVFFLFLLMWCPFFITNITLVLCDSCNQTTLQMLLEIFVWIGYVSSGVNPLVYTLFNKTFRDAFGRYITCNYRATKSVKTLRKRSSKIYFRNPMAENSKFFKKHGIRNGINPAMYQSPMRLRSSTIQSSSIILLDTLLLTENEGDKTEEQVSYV
Settings: not given
As to `O=C1CC(c2ccccc2)CN1c1cnc2c(N3CCNCC3)cccc2c1` (single isomer, unassigned; enantiomer 1), the Ki is > 30000 nM.
